This is a sample that favours compounds with a hit; in the whole collection about 1.8% have one here.
Runt-SMMHC FRET: Runt domain-CBFb-SMMHC interaction inhibition. Cerulean-Runt/Venus-CBFb-SMMHC FRET ratio 530/480, 1 h. inhibition, % at 20 µM. actives 0.74% (n = 220,000);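 active means mean inhibition across duplicate retests at 20 µM reaching about 50%, limit read from the data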;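 further: 0% = DMSO wells and 100% = wells with excess untagged CBFb-SMMHC; inhibitors lower the FRET ratio by blocking Runt binding to CBFb-SMMHC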
Runt-CBFb FRET: Runt domain-CBFb interaction inhibition; Q01196+Q13951; Cerulean-Runt/Venus-CBFb FRET ratio 530/480, 1 h; inhibition, % at 20 µM; actives 0.46% (n = 220,000); AID 1496;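 active means inhibition over about 50% at 20 µM in the single-dose screen, limit read from the data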;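 further: 0% = DMSO wells and 100% = excess unlabeled CBFb competitor control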
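System: Cerulean-labeled Runt domain protein | Quantity: 100 nM of each labeled protein | Schedule: 1 h compound exposure, room temperature | Detection: Fluorescence energy transfer, 422 nm excitation, 530/480 nm emission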
RanGTP-Imp inh: disruptors of Ran-importin-beta complex formation – biochemical, FRET, CFP-Ran, YFP-importin-beta, homogeneous, primary screen. cell-free CFP-Ran/YFP-importin-beta FRET ratio. inhibition, % (no concentration beside the values). actives 1.1% (n = 300,000). AID 2216;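 active means more than half of the replicate wells show a fall in the fluorescence ratio signal beyond about 16%, limit read from the data, passing the limit was not always enough; inconclusive means exactly half of the replicate wells pass the set limit; inactive means fewer than half of replicates pass the limit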;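 further: 0% = DMSO wells and 100% = Ran loaded with GDP instead of GTP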
Hck Nef HTS: blocks Nef-activated human Hck kinase | Recombinant Hck-YEEI plus Nef, Z-Lyte FRET kinase assay | inhibition, % at 20 µM | actives 0.68% (n = 220,000) | AID 463187;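 active means Hck-Nef kinase inhibition above about 50%, limit read from the data; inactive means inhibition below that limit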;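 further: 0% = DMSO with Hck plus Nef and 100% = Hck alone without Nef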
Target sequence (P08631 whole entry, looked up): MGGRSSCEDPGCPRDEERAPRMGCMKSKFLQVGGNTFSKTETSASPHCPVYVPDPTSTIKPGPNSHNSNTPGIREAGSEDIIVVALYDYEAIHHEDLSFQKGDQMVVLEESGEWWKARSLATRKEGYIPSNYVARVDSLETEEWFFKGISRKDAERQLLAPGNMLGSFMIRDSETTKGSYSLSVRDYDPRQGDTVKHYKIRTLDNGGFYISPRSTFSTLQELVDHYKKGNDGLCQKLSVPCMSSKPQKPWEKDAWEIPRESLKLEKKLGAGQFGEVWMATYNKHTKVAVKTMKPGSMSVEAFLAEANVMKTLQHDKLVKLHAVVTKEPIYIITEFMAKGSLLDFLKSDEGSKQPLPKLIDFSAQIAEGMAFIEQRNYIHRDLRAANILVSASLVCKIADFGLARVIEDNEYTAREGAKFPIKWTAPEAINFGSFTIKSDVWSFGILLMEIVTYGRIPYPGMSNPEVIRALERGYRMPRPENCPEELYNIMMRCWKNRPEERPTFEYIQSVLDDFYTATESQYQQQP
Hck Nef conf: confirmation of Hck-Nef kinase inhibitors | shares compounds with Hck Nef HTS | Recombinant Hck-YEEI:Nef, Z-Lyte FRET kinase assay | calls only at 10 µM | actives 28% (n = 1,300) | AID 463188;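 active means average inhibition of at least 50%, with Z-scores no higher than 3 in both the phospho-tyrosine peptide and fluorescence counterscreens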
Active calls of the source: *; i = inactive; ? = inconclusive; . = no result shown; + = active, no number.

SMILES	Runt-SMMHC FRET	Runt-CBFb FRET	RanGTP-Imp inh	Hck Nef HTS	Hck Nef conf
CCCCC(=O)Nc1nn(CC)c2nc3c(C)cccc3cc12	.	.	37*	.	.
CC1(C)Cc2c(c(N3CCOCC3)nc3snc(NC(=O)c4ccccc4)c23)CO1	0	0	3	3	.
CCCCC(=O)Nc1cccc(NC(=O)c2ccccc2Br)c1	-1	1	-2	1	.
CCOCCCNC(=S)N1CCC(C(=O)c2ccc3c(c2)OCCO3)CC1	-4	0	0	-1	.
O=c1[nH]ncc(N/N=C\c2cccs2)c1Cl	1	-1	.	59*	+
CCn1c(C)c(C(C)=O)c(N2CCN(c3ccc(F)cc3)CC2)nc1=S	0	23	20*	-21	.
c1nc2n(n1)C1=C(CCCC1)C1(CCCCC1)N2	0	-1	15*	26	.
CCCCC(=O)Nc1nn(CCC)c2nc3ccccc3cc12	34	19	63*	8	.
Cc1cc(C)c(S(=O)(=O)N2CCCC(C(=O)NCc3ccccn3)C2)c(C)c1 (stereo unspecified)	.	.	-5	.	.
CCOC(=O)N1CCN(C(=S)Nc2ccc(C)cc2)CC1	1	-2	-3	5	.
Cc1ccc(S(=O)(=O)N2CCC(C(=O)NNC(=O)c3ccncc3)CC2)cc1	0	2	6	-6	.
Cc1cc(CNC(=O)COc2ccccc2)c2ccccc2n1	-1	2	1	19	.
CCC(=O)NCCc1nc2cc(NC(=O)c3cccc([N+](=O)[O-])c3)ccc2n1C	.	.	5	.	.
Cc1ccccc1-c1noc(-c2ccccc2C(=O)NCC2CCCO2)n1 (stereo unspecified)	0	0	2	0	.
COc1ccc(-c2cnnc(N/N=C/c3ccc(-c4ccc([N+](=O)[O-])cc4)o3)n2)cc1	10	34	.	84*	+
Cc1ccc(S(=O)(=O)N2CC(O)C[C@H]2C(=O)OCC(=O)Nc2ccc(N3CCCCC3)cc2)cc1C (stereo partly specified)	.	.	0	.	.
CC(C)C(=O)Nc1nnc(S(=O)(=O)N(C)c2ccc(Cl)cc2)s1	.	.	4	.	.
Cn1nc(-c2ccc(Cl)cc2)c2cc(C(=O)NCCCN3CCOCC3)sc21	-3	2	4	1	.
Cn1cc(/C=C(\C#N)C(=O)Nc2cccc([N+](=O)[O-])c2)c2ccccc21	-17	.	-1	62*	i
CCOC(=O)c1ccc(N/C=C\C(=O)c2cccc(OC)c2)cc1	-11	-5	1	0	.
Cc1cc(C)c2nc(-c3cccc(Cl)c3)c(C)c(C(=O)N3CCOCC3)c2c1	.	.	-5	.	.
CCC1CCCCN1S(=O)(=O)c1ccc(C(=O)N(CCCN(C)C)c2nc3cc4c(cc3s2)OCO4)cc1 (stereo unspecified)	.	.	-1	.	.
CCc1cc2c(C)cc(=O)oc2cc1OC(=O)C1CCCN1C(=O)OC(C)(C)C (stereo unspecified)	75*	30	4	75*	i
Cc1cccc(OCC(=O)Nc2cc(NC(=O)COc3cccc(C)c3)cc(C(=O)O)c2)c1	.	.	5	.	.
CC(C)=CCOc1ccc2ccc(=O)oc2c1	0	2	5	16	.
SMILES	Runt-SMMHC FRET	Runt-CBFb FRET	RanGTP-Imp inh	Hck Nef HTS	Hck Nef conf
CN(C)/C=N/C1=C(C#N)C(c2ccc(Br)cc2)c2ccc3ccccc3c2O1 (stereo unspecified)	.	.	21*	.	.
CC1=C(C#N)c2nc(N)c(C#N)c(C)c2/C1=C\c1ccc(-c2ccccc2C(=O)O)o1	-8	-1	-6	61*	i
COc1ccccc1N1C(=N)S/C(=C\c2ccc(-c3ccccc3C(=O)O)o2)C1=O	-90	-14	-9	60*	+
COc1ccc2c3c([nH]c2c1)C1CC2C(CC(O)C(OC)C2C(=O)O)CN1CC3 (stereo unspecified)	-8	-1	28*	11	.
COc1ccc(/C=C2\C(=O)ON=C2c2cccc([N+](=O)[O-])c2)cc1	7	-2	6	53*	i
O=[N+]([O-])c1ccc(N/N=C/c2cccc(O)c2O)c(S(=O)(=O)N2CCOCC2)c1	3	10	-3	21	.
COc1ccccc1S(=O)(=O)Cc1ccc(C(=O)NCCCN2CCN(c3ccc(F)cc3)CC2)o1	.	.	6	.	.
O=C(COc1ccccc1Cl)Nc1ccc(CN2CCCCC2)cc1	-2	-1	31*	-1	.
CCn1c(NC(=O)c2ccccc2F)c(-c2cccs2)c(=O)c2ccccc21	-5	4	0	3	.
O=C(CSCc1ccc(Cl)cc1)Nc1ccc(-c2nnc(-c3ccccc3)o2)cc1	-3	-1	0	91*	i
Cc1ccc(C(=O)NC(C)c2nc3ccccc3n2CC(=O)Nc2c(C)cc(C)cc2C)cc1 (stereo unspecified)	0	-2	-1	57*	i
O=C1CSC(=S)N1/N=C/c1ccc(Cl)c([N+](=O)[O-])c1	-6	12	7	80*	+
O=C(O)c1ccc2c(c1)C(=O)/C(=C\c1ccco1)C2=O	24	32	-5	61*	+
CCNC(=S)Nc1ccc(Cl)c([N+](=O)[O-])c1	0	0	-1	18	.
COc1ccccc1N1CCN(C(=O)CSc2nc(C)c(C)c(=O)[nH]2)CC1	4	-1	?	66*	i
Cc1ccc(-c2ccc(C#N)c(=O)n2CC(=O)N(C)C)cc1	.	.	-3	.	.
O=C(NCc1cccnc1)c1ccc(S(=O)(=O)N2CCCCCC2)cc1	0	0	0	1	.
COc1cccc(Nc2ncc(C#N)c(N)n2)c1	0	0	-2	57*	+
Cc1cccc(N(C(=O)c2snc(C(N)=O)c2N)C(C(=O)NCc2ccccc2)c2ccncc2)c1 (stereo unspecified)	.	.	2	.	.
CCC(C)c1ccc(-c2cc(C(=O)OCC(=O)Nc3cc(C)on3)c3ccccc3n2)cc1 (stereo unspecified)	2	-1	2	0	.
CCOC(=O)c1c2ccc(OCC(=O)NN)cc2n2ccccc12	86*	21	66*	-3	.
CC(=O)c1sc2nc(CSc3nnnn3-c3ccccc3)[nH]c(=O)c2c1C	-43	-11	1	53*	+
CCn1ncc(CNC(=O)C2(C)CC2(Cl)Cl)c1C (stereo unspecified)	-1	-3	6	2	.
CCN1C(=O)/C(=C\c2cn(-c3ccccc3)nc2-c2cccnc2)SC1=S	-16	-4	6	60*	i
CCOc1cccc(C2c3c(oc4ccccc4c3=O)C(=O)N2c2ccccn2)c1 (stereo unspecified)	-1	-2	-3	2	.
CCCCc1cc(=O)oc2c(CN3CCCC3)c(O)ccc12	95*	34	8	97*	i
CCOC(=O)c1ccccc1NC(=O)COc1ccccc1	1	-3	-1	-8	.
Cc1ccc(NC(=O)CN2C(=O)S/C(=C\c3cccn3-c3cccc(C(=O)O)c3)C2=O)c(C)c1	-15	-6	8	78*	+

Assay outcomes as filed in PubChem BioAssay.
